Reference: ChEMBL document CHEMBL1144800, “Synthesis and antimicrobial properties of monensin A esters” (2008)
Values after ≈ are worked out from the molar mass of the structure shown. Active and inactive are the calls of the source. The calls are words filed in the database; no cut-off is given here.

What was measured:
[1] = tested on: Staphylococcus aureus; test: Antibacterial activity against Staphylococcus aureus NCTC 4163 after 18 hrs by serial agar dilution method; format: functional; details: NCTC 4163, 18 h
Method in brief: (§1)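 MIC by twofold serial agar dilution in Mueller–Hinton II agar per CLSI, run only for compounds that gave an inhibition zone in disc assay. Compounds dissolved in DMSO, tested at 3.125–400 µg/ml in agar. Final inoculum 10^4 CFU/ml. […] DMSO control included.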

[2] = tested on: Staphylococcus aureus; test: Antibacterial activity against Staphylococcus aureus ATCC 29213 at 400 ug/disc after 18 hrs by disc diffusion assay; format: functional; details: ATCC 29213, 18 h, read-out: IZ
Method in brief: (§2)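 Disc diffusion on Mueller–Hinton II agar per CLSI guidelines. Compound in ethanol applied to 9 mm filter paper discs at 400 µg per disc, then dried and placed on the agar surface. Growth inhibition zone diameter read after 18 h at 35 °C.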

[3] = tested on: Candida albicans; test: Antifungal activity against Candida albicans ATCC 10231 at 400 ug/disc after 24 hrs by disc diffusion assay; format: functional
Method in brief: (§3)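 Disc diffusion on RPMI agar with 2% glucose per CLSI guidelines. Discs 9 mm filter paper, loaded from ethanol solution with 400 µg compound, dried before placing on the agar. Inhibition zone diameter read after incubation at 35 °C. Fluconazole control at 25 µg per disc.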

[4] = tested on: Micrococcus luteus; test: Antibacterial activity against Micrococcus luteus ATCC 10240 at 400 ug/disc after 18 hrs by disc diffusion assay; format: functional; details: ATCC 10240, 18 h, read-out: IZ; method in brief: as §2
[5] = tested on: Staphylococcus aureus; test: Antibacterial activity against Staphylococcus aureus ATCC 25923 after 18 hrs by serial agar dilution method; format: functional; details: ATCC 25923, 18 h; method in brief: as §1
[6] = tested on: Bacillus cereus; test: Antibacterial activity against Bacillus cereus ATCC 11778 after 18 hrs by serial agar dilution method; format: functional; details: ATCC 11778, 18 h; method in brief: as §1
[7] = tested on: Pseudomonas aeruginosa; test: Antibacterial activity against Pseudomonas aeruginosa ATCC 15442 at 400 ug/disc after 18 hrs by disc diffusion assay; format: functional, organism-based; method in brief: as §2
[8] = tested on: Pseudomonas aeruginosa; test: Antibacterial activity against Pseudomonas aeruginosa NCTC 6749 at 400 ug/disc after 18 hrs by disc diffusion assay; format: functional, organism-based; method in brief: as §2
[9] = tested on: Enterococcus hirae; test: Antibacterial activity against Enterococcus hirae ATCC 10541 at 400 ug/disc after 18 hrs by disc diffusion assay; format: functional; method in brief: as §2
[10] = tested on: Staphylococcus aureus; test: Antibacterial activity against Staphylococcus aureus ATCC 25923 at 400 ug/disc after 18 hrs by disc diffusion assay; format: functional; details: ATCC 25923, 18 h, read-out: IZ; method in brief: as §2
[11] = tested on: Candida parapsilosis; test: Antifungal activity against Candida parapsilosis ATCC 22019 at 400 ug/disc after 24 hrs by disc diffusion assay; format: functional; method in brief: as §3
[12] = tested on: Escherichia coli; test: Antibacterial activity against Escherichia coli ATCC 10538 at 400 ug/disc after 18 hrs by disc diffusion assay; format: functional, organism-based; method in brief: as §2
[13] = tested on: Bacillus subtilis; test: Antibacterial activity against Bacillus subtilis ATCC 6633 after 18 hrs by serial agar dilution method; format: functional; details: ATCC 6633, 18 h; method in brief: as §1
[14] = tested on: Micrococcus luteus; test: Antibacterial activity against Micrococcus luteus ATCC 10240 after 18 hrs by serial agar dilution method; format: functional; details: ATCC 10240, 18 h; method in brief: as §1
[15] = tested on: Staphylococcus aureus; test: Antibacterial activity against Staphylococcus aureus NCTC 4163 at 400 ug/disc after 18 hrs by disc diffusion assay; format: functional; details: NCTC 4163, 18 h, read-out: IZ; method in brief: as §2
[16] = tested on: Bacillus subtilis; test: Antibacterial activity against Bacillus subtilis ATCC 6633 at 400 ug/disc after 18 hrs by disc diffusion assay; format: functional; details: ATCC 6633, 18 h, read-out: IZ; method in brief: as §2
[17] = tested on: Bacillus cereus; test: Antibacterial activity against Bacillus cereus ATCC 11778 at 400 ug/disc after 18 hrs by disc diffusion assay; format: functional; details: ATCC 11778, 18 h, read-out: IZ; method in brief: as §2
[18] = tested on: Staphylococcus aureus; test: Antibacterial activity against Staphylococcus aureus ATCC 6538 at 400 ug/disc after 18 hrs by disc diffusion assay; format: functional; details: ATCC 6538, 18 h, read-out: IZ; method in brief: as §2
[19] = tested on: Staphylococcus aureus; test: Antibacterial activity against Staphylococcus aureus ATCC 6538 after 18 hrs by serial agar dilution method; format: functional; details: ATCC 6538, 18 h; method in brief: as §1
[20] = tested on: Pseudomonas aeruginosa; test: Antibacterial activity against Pseudomonas aeruginosa ATCC 27853 at 400 ug/disc after 18 hrs by disc diffusion assay; format: functional, organism-based; method in brief: as §2
[21] = tested on: Proteus vulgaris; test: Antibacterial activity against Proteus vulgaris NCTC 4635 at 400 ug/disc after 18 hrs by disc diffusion assay; format: functional, organism-based; method in brief: as §2
[22] = tested on: Escherichia coli; test: Antibacterial activity against Escherichia coli NCTC 8196 at 400 ug/disc after 18 hrs by disc diffusion assay; format: functional, organism-based; method in brief: as §2
[23] = tested on: Staphylococcus aureus; test: Antibacterial activity against Staphylococcus aureus ATCC 29213 after 18 hrs by serial agar dilution method; format: functional; details: ATCC 29213, 18 h; method in brief: as §1
[24] = tested on: Enterococcus hirae; test: Antibacterial activity against Enterococcus hirae ATCC 10541 after 18 hrs by serial agar dilution method; format: functional; details: ATCC 10541, 18 h
Method in brief: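 Twofold serial agar dilution MIC in Mueller–Hinton II agar (CLSI), run only for compounds that gave an inhibition zone in disc assay. DMSO solutions tested at 3.125–400 µg/ml in agar. Final inoculum 10^5 CFU/ml. Read after 18 h at 35 °C. DMSO control included.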

[25] = tested on: Staphylococcus epidermidis; test: Antibacterial activity against Staphylococcus epidermidis ATCC 12228 after 18 hrs by serial agar dilution method; format: functional; details: ATCC 12228, 18 h; method in brief: as §1
[26] = tested on: Staphylococcus epidermidis; test: Antibacterial activity against Staphylococcus epidermidis ATCC 12228 at 400 ug/disc after 18 hrs by disc diffusion assay; format: functional; details: ATCC 12228, 18 h, read-out: IZ; method in brief: as §2
[27] = tested on: Escherichia coli; test: Antibacterial activity against Escherichia coli ATCC 25922 at 400 ug/disc after 18 hrs by disc diffusion assay; format: functional, organism-based; method in brief: as §2
[28] = tested on: Micrococcus luteus; test: Antibacterial activity against Micrococcus luteus ATCC 9341 after 18 hrs by serial agar dilution method; format: functional; details: ATCC 9341, 18 h; method in brief: as §1
[29] = tested on: Candida albicans; test: Antifungal activity against Candida albicans ATCC 90028 at 400 ug/disc after 24 hrs by disc diffusion assay; format: functional; method in brief: as §3
[30] = tested on: Micrococcus luteus; test: Antibacterial activity against Micrococcus luteus ATCC 9341 at 400 ug/disc after 18 hrs by disc diffusion assay; format: functional; details: ATCC 9341, 18 h, read-out: IZ; method in brief: as §2
[31] = tested on: Bordetella bronchiseptica; test: Antibacterial activity against Bordetella bronchiseptica ATCC 4617 at 400 ug/disc after 18 hrs by disc diffusion assay; format: functional, organism-based; method in brief: as §2

CC[C@@]1([C@@H]2O[C@@H]([C@H]3O[C@@](O)(CO)[C@H](C)C[C@@H]3C)C[C@@H]2C)CC[C@H]([C@]2(C)CC[C@]3(C[C@H](O)[C@@H](C)[C@@H]([C@@H](C)[C@@H](OC)[C@H](C)C(=O)O)O3)O2)O1 [MONENSIN]
MIC [1]: 2 µg/mL (≈ 2.98 µM) | zone of inhibition at 400 µg/disc [2]: 18 mm | Activity [3]: inactive | zone of inhibition at 400 µg/disc [4]: 12 mm | MIC [5]: 1 µg/mL (≈ 1.49 µM) | MIC [6]: 2 µg/mL (≈ 2.98 µM) | Activity [7]: inactive | Activity [8]: inactive | Activity [9]: inactive | zone of inhibition at 400 µg/disc [10]: 22 mm | Activity [11]: inactive | Activity [12]: inactive | MIC [13]: 1 µg/mL (≈ 1.49 µM) | MIC [14]: 2 µg/mL (≈ 2.98 µM) | zone of inhibition at 400 µg/disc [15]: 22 mm | zone of inhibition at 400 µg/disc [16]: 22 mm | zone of inhibition at 400 µg/disc [17]: 18 mm | zone of inhibition at 400 µg/disc [18]: 20 mm | MIC [19]: 2 µg/mL (≈ 2.98 µM) | Activity [20]: inactive | Activity [21]: inactive | Activity [22]: inactive | MIC [23]: 1 µg/mL (≈ 1.49 µM) | MIC [24]: 12.5 µg/mL (≈ 18.6 µM) | MIC [25]: 2 µg/mL (≈ 2.98 µM) | zone of inhibition at 400 µg/disc [26]: 15 mm | Activity [27]: inactive | MIC [28]: 4 µg/mL (≈ 5.96 µM) | Activity [29]: inactive | zone of inhibition at 400 µg/disc [30]: 12 mm | Activity [31]: inactive
